The source of these data is ChEMBL document CHEMBL1140030, “Spin trapping experiments with different carbamoyl-substituted EMPO derivatives” (Bioorg Med Chem, 2008).

The structures appear in SMILES notation.

Data set [1] can be described thus: Antioxidant spin trapping activity assessed as hydroxyl radical adducts formation by Fenton system. In kind it is physicochemical. An outline of the steps: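 Hydroxyl adducts: spin trap (40 mM, initial) with Fenton mix of FeSO4 (1 mM), EDTA (2 mM), H2O2 (0.2%); after 10 s diluted 1:1 with 300 mM phosphate buffer pH 7.4 containing 20 mM DTPA; ESR at sweep 80 G, modulation 0.21 G, microwave 20 mW, time constant 0.08 s, gain 2×10^4, 57 G/min.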

A short description of data set [2]: Antioxidant spin trapping activity assessed as alkoxyl radical adducts formation from ethanol. The format is physicochemical. The procedure, abridged:
(§1)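 Alkoxyl adducts by nucleophilic addition: spin trap (1 M, init. conc., in methanol or ethanol) incubated 10 s with FeCl3 (2 mM in the alcohol), then stopped by 1:20 dilution with phosphate buffer (0.3 M, pH 7.4, 20 mM DTPA); ESR recorded at 9.7 GHz, sweep width 80 G.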

Data set [3] can be described thus: Antioxidant spin trapping activity assessed as carbon centered radical adduct formation from methanol. In kind it is physicochemical. An outline of the steps: (§2)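 Fenton-type generation of alcohol-derived carbon radicals: spin trap (40 mM, init. conc.), FeSO4 (1 mM), EDTA (2 mM), H2O2 (0.2%) in methanol or ethanol/water; stopped after 10 s by 1:1 dilution with 300 mM phosphate buffer pH 7.4 containing 20 mM DTPA; ESR: sweep 80 G, modulation 0.21 G, 20 mW, gain 4×10^4, 57 G/min.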

Data set [4] is described as follows: Antioxidant spin trapping activity assessed as carbon centered radical adduct formation from ethanol. The format is physicochemical. An outline of the steps: as §2
Data set [5] in a line: Antioxidant spin trapping activity assessed as carbon centered radical adduct formation from formate. In kind it is physicochemical. An outline of the steps: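 CO2 anion radical adducts: spin trap (40 mM, init. conc.) with FeSO4 (1 mM), EDTA (2 mM), H2O2 (0.2%) in aqueous sodium formate (200 mM); reaction stopped after 10 s by 1:1 dilution into 300 mM phosphate buffer pH 7.4 with 20 mM DTPA, then ESR spectrum recorded (sweep width 80 G).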

The nature of data set [6]: Antioxidant spin trapping activity assessed as alkoxyl radical adducts formation from methanol. In kind it is physicochemical. An outline of the steps: as §1
The nature of data set [7]: Partition coefficient, P in n-octanol/phosphate buffer at pH 7.0.

For `CCCCCC1(C(N)=O)CCC=[N+]1[O-]` (stereo unspecified), the result in data set [1], in data set [2], in data set [3], in data set [4], in data set [5] and in data set [6] was Active. In addition, the P in data set [7] is 2.72.

As for `CCCC1(C(N)=O)CCC=[N+]1[O-]` (stereo unspecified), the outcome in data set [1], in data set [2], in data set [3], in data set [4] and in data set [5] was Active. Also, the P in data set [7] came to 0.211.

As to `CCOC(=O)C1(C)CCC=[N+]1[O-]` (stereo unspecified), in data set [7], the P worked out at 0.15.

Molecule `CC1(C(N)=O)CCC=[N+]1[O-]` (stereo unspecified) showed a P in data set [7] of 0.016.

With `CCC1(C(N)=O)CCC=[N+]1[O-]` (stereo unspecified), the result in data set [1] and in data set [5] was Active. Further, in data set [7], the P worked out at 0.056.

For `CCCCC1(C(N)=O)CCC=[N+]1[O-]` (stereo unspecified), the outcome in data set [1] and in data set [5] was Active. Besides, in data set [7], the P turned out to be 0.668.
